Source: PubChem BioAssay (several laboratories)
T cell HTS = T cell immune modulation candidate; actives 0.068% (n = 330,000); response (vesicle binding), % at 7 µM; 2C CD8+ T cell-vesicle binding, flow cytometry; stronger effect = lower value; AID 2052;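 active = response, share of CD8 T cells binding vesicles, and their 90th percentile fluorescence all below set limits, cut at about 80% in these data, passing the limit was not always enough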;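 note: values below 100% mean blocked vesicle binding to the CD8+ T cells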
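Benchmarks: naked versus QL9-loaded vesicles / Assay system: purified 2C TCR transgenic mouse naive CD8+ T cells / Technique: high-throughput flow cytometry with anti-B7-1 and anti-CD8 staining / Timing: Cell–vesicle co-incubation 1.5 h at 37 °C, staining 20 min on ice / Read-out: percent CD8+ FL2 mean versus row control / Probe or stimulus: QL9-loaded Drosophila micro-vesicles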
Pemphigus Ab inh = inhibitors of pemphigus antibody binding to human desmoglein-3; P32926; DSG3-coupled beads, scFv-anti-DSG3-GFP binding, flow cytometry; stronger effect = lower value; binding (percent of control), % at 10 µM; actives 0.48% (n = 310,000);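 active = binding more than 3 SD below its plate's average and above zero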;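 note: hits lower antibody fragment binding to DSG3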
Arr AP2 block = blocks beta-arrestin peptide binding to AP2 adaptin; AID 504490; inhibition, % at 10 µM; actives 0.31% (n = 340,000); FITC-arrestin peptide / GST-AP2 beads, flow cytometry; AP2 beta2 appendage carries R879A mutation;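 active = inhibition above a set limit, near 3 SD of compounds lacking own fluorescence, cut at about 54% in these data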;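 note: plate controls were DMSO wells for no effect and 5 µM unlabelled arrestin peptide for full effect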
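system = GST-tagged AP2 beta2-adaptin appendage (R879A) on 4 µm glutathione beads | reagent = FITC-labelled arrestin peptide probe, 50 nM final | schedule = compound with beads 12 min RT, then probe 1 h RT | signal = HyperCyt-sampled flow cytometry, FL1 channel, ex 488/em 535 nm | read-out = percent response from loss of bead-bound FITC fluorescence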
LANA-H2B inh = blocks KSHV LANA binding to histone H2A/H2B; Q9QR71; cell-free LANA-H2A/H2B peptide, fluorescence polarization; inhibition, % (test concentration not listed); actives 0.6% (n = 320,000); AID 2629; in the data active = inhibition mostly above about 10%, no sharp cut-off; inactive = mostly below about 6.7%
HDAC3 inh = inhibitors of human histone deacetylase 3 | O15379 | AID 2718 | actives 0.15% (n = 320,000) | inhibition, % at 8.3 µM | recombinant HDAC3, fluorogenic peptide/trypsin coupled, fluorescence; in the data active = inhibition above about 26%, passing the limit was not always enough
* marks the source's active call; other numbers are inactive results. Shown are actives, neighbours in structure and some others; about 1.5% of the full set was active somewhere.

`O=C(CCNC(=O)c1ccc(Br)cc1)NCCCSc1ccccc1` gave T cell HTS 131, Pemphigus Ab inh 102, Arr AP2 block 21, LANA-H2B inh 3 and HDAC3 inh 0.
Screening CCC(C)[C@H](NC(=O)NCCC1=CCCCC1)C(=O)O (stereo partly drawn) returned T cell HTS 402, Pemphigus Ab inh 100, Arr AP2 block 30, LANA-H2B inh 35* and HDAC3 inh -12.
Screening O=C(Cn1ccc2ccccc2c1=O)NCC1COc2ccccc2O1 (stereo not drawn) returned T cell HTS 307, Pemphigus Ab inh 96, Arr AP2 block 3, LANA-H2B inh -4 and HDAC3 inh -3.
Nc1c(-c2ccccc2)cnc2cc(-c3ccccc3)nn12 was read as Pemphigus Ab inh 80* and Arr AP2 block -6.
For CC(C)C(NC(=O)c1ccc(Cl)cc1)C(=O)NCC1CCCO1 (stereo not drawn) the results were T cell HTS 550, Pemphigus Ab inh 102, Arr AP2 block -4, LANA-H2B inh 1 and HDAC3 inh 0.
Screening S=c1nn[nH]c2ccccc12 returned Pemphigus Ab inh 94 and Arr AP2 block 13.
C=CCn1c(N2CCN(c3ccc(OC)cc3)CC2)nc2c1c(=O)[nH]c(=O)n2C was read as T cell HTS 238, Pemphigus Ab inh -12*, Arr AP2 block -8, LANA-H2B inh -1 and HDAC3 inh 4.
`CCOCCCNC(=O)c1ccc(N2CC3CC(C2)c2cccc(=O)n2C3)c(NC(=O)Nc2cccc(OC)c2)c1` (stereo not drawn) gave T cell HTS 401, Pemphigus Ab inh 102, Arr AP2 block 5, LANA-H2B inh 1 and HDAC3 inh -3.
For Cc1cc(SCC(=O)N2CCN(C(=O)c3ccco3)CC2)c(C)cc1Br the results were T cell HTS 276, Pemphigus Ab inh 97, Arr AP2 block -3, LANA-H2B inh 45* and HDAC3 inh 1.
FC(F)(F)c1cc(C(F)(F)F)c2ccc(Oc3ccccc3)nc2n1 was read as T cell HTS 564, Pemphigus Ab inh 102, Arr AP2 block 5, LANA-H2B inh -9 and HDAC3 inh 7.
C/C=C/c1ccc(OCCCCN2CCN(CC)CC2)c(OC)c1 was read as T cell HTS 524, Pemphigus Ab inh 99, Arr AP2 block -8, LANA-H2B inh 2 and HDAC3 inh -5.
For O=C(O)c1cccc(-c2ccc(/C=N/Nc3ccc([N+](=O)[O-])cc3)o2)c1 the results were T cell HTS 129, Pemphigus Ab inh 94, Arr AP2 block 21, LANA-H2B inh -2 and HDAC3 inh 1.
`O=S(Cc1ccc(Cl)cc1)CC(O)COCc1ccc(Cl)cc1` (stereo not drawn) gave T cell HTS 253, Pemphigus Ab inh 99, Arr AP2 block 6, LANA-H2B inh 19* and HDAC3 inh 1.
CC[C@]12C(=O)N(C)C[C@H]([C@@H]3C(=O)N(C)C(=O)[C@@H]31)N2C(=O)c1ccc(F)cc1 was read as Pemphigus Ab inh 102 and Arr AP2 block -4.
Cc1ccc(-c2cc(-c3ccccc3)nc(NN)n2)cc1 was read as T cell HTS 307, Pemphigus Ab inh 93, Arr AP2 block -12, LANA-H2B inh 0 and HDAC3 inh 6.
For N=C(N)c1ccc(N=Nc2c(O)ccc3c2[nH]c2ccccc23)cc1 the results were Pemphigus Ab inh 69* and Arr AP2 block 41.
`Cc1cc(C)nc(SC2CC(=O)N(c3ccc(C)c(C)c3)C2=O)n1` (stereo not drawn) gave T cell HTS 181, Pemphigus Ab inh 98, Arr AP2 block 25, LANA-H2B inh 16* and HDAC3 inh -2.
Screening Cn1ccnc1SCC(=O)c1ccc(C#N)cc1 returned T cell HTS inactive, Pemphigus Ab inh 93, Arr AP2 block -27, LANA-H2B inh 3 and HDAC3 inh 36*.
For CC(C)(C)c1ccc(C2C(C#N)=C(N)Oc3n[nH]c(-c4cccnc4)c32)cc1 (stereo not drawn) the results were T cell HTS 56, Pemphigus Ab inh 15*, Arr AP2 block 4, LANA-H2B inh -2 and HDAC3 inh 3.
For CCCCOC(=O)CSc1nc(N)c(C#N)c(-c2ccc(OCC)cc2)c1C#N the results were T cell HTS 318, Pemphigus Ab inh 80*, Arr AP2 block 17, LANA-H2B inh 3 and HDAC3 inh 12.
`Cc1ccc(-n2nc(C)c3c(C)cc(=O)[nH]c32)cc1` gave T cell HTS 244, Pemphigus Ab inh 97, Arr AP2 block 10, LANA-H2B inh 11 and HDAC3 inh -4.
`Cc1cccc(-n2c(SCC(=O)N3CCC(C(=O)O)CC3)nc3ccccc3c2=O)c1C` gave T cell HTS 215, Pemphigus Ab inh 100, Arr AP2 block 10, LANA-H2B inh 1 and HDAC3 inh 4.
Screening CC(NC(=O)c1cc(COc2c(F)cccc2F)on1)c1cnn(-c2ccccc2)c1 (stereo not drawn) returned T cell HTS 217, Pemphigus Ab inh 105, Arr AP2 block 6, LANA-H2B inh 47* and HDAC3 inh 1.
For O=C(CN1C(=O)C2CC=CCC2C1=O)NCC1COc2ccccc2O1 (stereo not drawn) the results were T cell HTS 422, Pemphigus Ab inh 101, Arr AP2 block -6, LANA-H2B inh 51* and HDAC3 inh -8.
`O=C1Nc2ccc(Br)cc2/C1=N\N=C\C1=C(N2CCOCC2)C(=C/c2ccccc2)/CC1` gave Pemphigus Ab inh 86* and Arr AP2 block -4.
Screening O=[N+]([O-])c1ccc(NN=Cc2cccc([N+](=O)[O-])c2)cc1 returned Pemphigus Ab inh 86 and Arr AP2 block -3.
For CS(=O)(=O)N1CCN(c2ccccc2NC(=O)c2ccc([N+](=O)[O-])o2)CC1 the results were T cell HTS 214, Pemphigus Ab inh 28*, Arr AP2 block 33, LANA-H2B inh 0 and HDAC3 inh 1.
COc1ccc(NC(=O)CSc2nc3cccnc3n2C)cc1 was read as T cell HTS 440, Pemphigus Ab inh 111, Arr AP2 block 0, LANA-H2B inh 38* and HDAC3 inh -4.
Screening CC1(C)Cc2c(c(N3CCOCC3)nc3sc(C(N)=O)c(N)c23)CO1 returned T cell HTS 648, Pemphigus Ab inh 106, Arr AP2 block -7, LANA-H2B inh 1 and HDAC3 inh 2.
`NS(=O)(=O)c1ccc(CCNC(=O)c2cc(S(=O)(=O)N3CCCCC3)ccc2Cl)cc1` gave Pemphigus Ab inh 100.
Screening COc1ccc(C(=O)CSc2nccn2C)cc1 returned T cell HTS 173, Pemphigus Ab inh 101, Arr AP2 block 30, LANA-H2B inh -1 and HDAC3 inh -1.
CCCCn1c(SCC(=O)N(CC)C2CCS(=O)(=O)C2)nc2cc(S(N)(=O)=O)ccc21 (stereo not drawn) was read as T cell HTS 314, Pemphigus Ab inh 16*, Arr AP2 block 10, LANA-H2B inh 4 and HDAC3 inh 1.
